In brackets after ≈: the same amount, converted by molar mass. Activity calls are given as the source filed them. No cut-off for these calls is given here.
Key:
Staphylococcus aureus [1] = assay: Inhibition of DNA synthesis in Staphylococcus aureus RN4220 harboring gpsA mutant assessed as inhibition of [3H]thymidine incorporation into DNA at 50 uM incubated for 15 mins before [3H]thymidine addition measured after 30 mins by scintillation counting; assay type: functional, organism-based
Method in brief: (§1)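 RN4220 at OD600 0.5 in 10 mL aliquots, 15 min with compound. Then 30 min with 10 µCi label: 3H amino acid mix (protein), [3H]thymidine (DNA) or [3H]uracil (stable RNA). Cells collected on 0.45 µm filters, counted, OD600-normalized and expressed relative to untreated cells. Duplicates, mean with standard error.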

[2] = tested on: Staphylococcus aureus subsp. aureus RN4220; assay: Inhibition of PlsY in Staphylococcus aureus RN4220 harboring gpsA mutant assessed as Fab4-mediated fatty acid chain elongation measured as 20C fatty acid level at 25 uM after 2.5 hrs by mass spectrophotometry; set-up: scale not given: the % may be the effect or the level left
Method in brief: (§2)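 RN4220 grown in Luria-Bertani broth at 37°C with 225 rpm shaking to OD600 0.5. 50 mL cultures treated for 2.5 h alongside a DMSO control. Lipids extracted by Bligh–Dyer and fatty acids analyzed by gas chromatography. Weight percent, mean of duplicates; not detected means <1%.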

Bacillus anthracis [3] = assay: Antibacterial activity against Bacillus anthracis after overnight incubation by microbroth dilution assay; assay type: functional
[4] = tested on: Staphylococcus aureus subsp. aureus RN4220; assay: Inhibition of PlsY in Staphylococcus aureus RN4220 harboring gpsA mutant assessed as Fab4-mediated fatty acid chain elongation measured as 15C fatty acid level at 50 uM after 2.5 hrs by mass spectrophotometry; set-up: scale not given: the % may be the effect or the level left; method in brief: as §2
Staphylococcus aureus [5] = assay: Inhibition of RNA synthesis in Staphylococcus aureus RN4220 harboring gpsA mutant assessed as inhibition of [3H]uracil incorporation into RNA at 50 uM incubated for 15 mins before [3H]uracil addition measured after 30 mins by scintillation counting; assay type: functional, organism-based; method in brief: as §1
Bacillus anthracis [6] = assay: Inhibition of protein synthesis in Bacillus anthracis sterne assessed as Inhibition of [3H]amino acid incorporation into protein incubated for 15 mins prior to [3H]amino acid addition measured after 30 mins by scintillation counting; assay type: functional, organism-based
Staphylococcus aureus [7] = assay: Growth inhibition of Staphylococcus aureus RN4220 harboring gpsA mutant at >= 25 uM measured over 2 hrs by spectrophotometry; assay type: functional, organism-based
Bacillus subtilis = assay: Antibacterial activity against Bacillus subtilis ATCC 23857 after overnight incubation by microbroth dilution assay; assay type: functional
Method in brief: (§3)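 CLSI M7A7 microbroth dilution in Mueller-Hinton broth; S. pneumoniae broth given 5% lysed horse blood. DMSO stocks of 10 mg/mL; twofold dilutions to final 200–0.0125 µg/mL. Mid-log inoculum (OD600 0.5) diluted to final OD600 0.0005 (~10^5 CFU/mL). Overnight at 37°C; MIC is the lowest concentration inhibiting 90% of visible growth.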

[8] = tested on: Staphylococcus aureus subsp. aureus RN4220; assay: Inhibition of PlsY-mediated lipid synthesis in Staphylococcus aureus RN4220 harboring gpsA mutant assessed as inhibition of [14C]acetate incorporation into fatty acid at 50 uM incubated for 15 mins prior to [14C]acetate addition measured after 30 mins by scintillation counting
Method in brief: (§4)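 Mid-log S. aureus RN4220 (OD600 0.5) split into 10 mL aliquots. Compound or DMSO added for 15 min, then 10 µCi [14C]acetate for 30 min. Cells PBS-washed, lipids extracted by Bligh–Dyer, scintillation counted and normalized to OD600. Duplicates, mean with standard error.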

[9] = tested on: Staphylococcus aureus subsp. aureus RN4220; assay: Inhibition of PlsY in Staphylococcus aureus RN4220 harboring gpsA mutant assessed as accumulation of long chain acyl-ACP at 12.5 to 100 uM after 2.5 hrs by Western blot analysis
Method in brief: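 Mid-log RN4220 (OD600 0.5) in 50 mL aliquots treated with compound at 37°C. Cell extracts loaded according to OD600 for similar total protein. Acyl-ACP species separated on 15% polyacrylamide gels containing 2 M urea, then detected by western blot with anti-ACP antibody.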

[10] = tested on: Staphylococcus aureus subsp. aureus RN4220; assay: Inhibition of PlsY in Staphylococcus aureus RN4220 harboring gpsA mutant assessed as Fab4-mediated fatty acid chain elongation measured as 18C fatty acid level at 50 uM after 2.5 hrs by mass spectrophotometry; set-up: scale not given: the % may be the effect or the level left; method in brief: as §2
Staphylococcus aureus [11] = assay: Antibacterial activity against Staphylococcus aureus ATCC 29213 after overnight incubation by microbroth dilution assay; assay type: functional; method in brief: as §3
[12] = tested on: Staphylococcus aureus subsp. aureus RN4220; assay: Inhibition of PlsY in Staphylococcus aureus RN4220 harboring gpsA mutant assessed as 35C phophotidylglycerol formation at 50 uM after 2.5 hrs by mass spectrophotometry
Method in brief: (§5)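 RN4220 grown in Luria-Bertani broth at 37°C to OD600 0.5. 50 mL aliquots treated for 2.5 h alongside a DMSO control. Cells PBS-washed, lipids extracted by Bligh–Dyer. Phosphatidylglycerol molecular species distribution determined by mass spectrometry.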

[13] = tested on: Staphylococcus aureus subsp. aureus RN4220; assay: Inhibition of PlsY in Staphylococcus aureus RN4220 harboring gpsA mutant assessed as Fab4-mediated fatty acid chain elongation measured as 21C fatty acid level at 50 uM after 2.5 hrs by mass spectrophotometry; set-up: scale not given: the % may be the effect or the level left; method in brief: as §2
[14] = tested on: Staphylococcus aureus subsp. aureus RN4220; assay: Inhibition of PlsY in Staphylococcus aureus RN4220 harboring gpsA mutant assessed as 34C phophotidylglycerol formation at 25 uM after 2.5 hrs by mass spectrophotometry; method in brief: as §5
[15] = tested on: Staphylococcus aureus subsp. aureus RN4220; assay: Inhibition of PlsY in Staphylococcus aureus RN4220 harboring gpsA mutant assessed as Fab4-mediated fatty acid chain elongation measured as 21C fatty acid level at 25 uM after 2.5 hrs by mass spectrophotometry; set-up: scale not given: the % may be the effect or the level left; method in brief: as §2
Streptococcus pneumoniae = assay: Antibacterial activity against Streptococcus pneumoniae R6 after overnight incubation by microbroth dilution assay; assay type: functional; method in brief: as §3
Bacillus anthracis [16] = assay: Inhibition of DNA synthesis in Bacillus anthracis sterne assessed as Inhibition of [3H]thymidine incorporation into DNA incubated for 15 mins prior to [3H]thymidine addition measured after 30 mins by scintillation counting; assay type: functional, organism-based
[17] = tested on: Staphylococcus aureus subsp. aureus RN4220; assay: Inhibition of PlsY-mediated lipid synthesis in Staphylococcus aureus RN4220 assessed as inhibition of [14C]acetate incorporation into membrane phospholipids incubated for 15 mins prior to [14C]acetate addition measured after 30 mins by scintillation counting
Method in brief: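 Cultures grown from OD600 0.1 to 0.5, split into 10 mL aliquots, exposed to inhibitor or DMSO control for 15 min, then pulsed with [14C]acetate (10 µCi) for 30 min. Cells washed 4× in PBS, lipids extracted by Bligh and Dyer, counted by scintillation and normalized to OD600. Duplicates, mean with standard error.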

[18] = tested on: Staphylococcus aureus subsp. aureus RN4220; assay: Inhibition of PlsY-mediated lipid synthesis in Staphylococcus aureus RN4220 harboring gpsA mutant assessed as inhibition of [14C]acetate incorporation into fatty acid incubated for 15 mins prior to [14C]acetate addition measured after 30 mins by scintillation counting; method in brief: as §4
[19] = tested on: Staphylococcus aureus subsp. aureus RN4220; assay: Inhibition of PlsY in Staphylococcus aureus RN4220 harboring gpsA mutant assessed as Fab4-mediated fatty acid chain elongation measured as 19C fatty acid level at 50 uM after 2.5 hrs by mass spectrophotometry; set-up: scale not given: the % may be the effect or the level left; method in brief: as §2
[20] = tested on: Staphylococcus aureus subsp. aureus RN4220; assay: Inhibition of PlsY-mediated lipid synthesis in Staphylococcus aureus RN4220 harboring gpsA mutant assessed as increase in [14C]-labeled free fatty acid level
[21] = tested on: Staphylococcus aureus subsp. aureus RN4220; assay: Inhibition of PlsY in Staphylococcus aureus RN4220 harboring gpsA mutant assessed as Fab4-mediated fatty acid chain elongation measured as 17C fatty acid level at 25 uM after 2.5 hrs by mass spectrophotometry; set-up: scale not given: the % may be the effect or the level left; method in brief: as §2

Which results are given for `O=C(CCCCCCCc1ccccc1)NS(=O)(=O)Oc1ccccc1`?
inhibition (Staphylococcus aureus [1]): inactive; Activity [2]: 9%; MIC90 (Bacillus anthracis [3]): 6.25 µg/mL (≈ 16.6 µM); Activity [4]: 32%; inhibition (Staphylococcus aureus [5]): inactive; inhibition (Bacillus anthracis [6]): Active; growth inhibition (GI) (Staphylococcus aureus [7]): Active; MIC90 (Bacillus subtilis): > 200 µg/mL; inhibition [8]: Active; inhibition [9]: Active; Activity [10]: 12%; MIC90 (Staphylococcus aureus [11]): 12.5 µg/mL (≈ 33.3 µM); inhibition [12]: Active; Activity [13]: 14%; inhibition [14]: Active; Activity [15]: 12%; MIC90 (Streptococcus pneumoniae): 100 µg/mL (≈ 266 µM); inhibition (Bacillus anthracis [16]): Active; inhibition [17]: Dose-dependent effect; inhibition [18]: Dose-dependent effect; Activity [19]: 14%; inhibition [20]: Active; Activity [21]: 10%
